Experimental data collected from several papers.
Each line is one published result; the experiments were not run side by side.
Target: Megakaryocyte-associated tyrosine-protein kinase (MATK, Homo sapiens, UniProt P42679)
Residues used in one study (P42679 1-507): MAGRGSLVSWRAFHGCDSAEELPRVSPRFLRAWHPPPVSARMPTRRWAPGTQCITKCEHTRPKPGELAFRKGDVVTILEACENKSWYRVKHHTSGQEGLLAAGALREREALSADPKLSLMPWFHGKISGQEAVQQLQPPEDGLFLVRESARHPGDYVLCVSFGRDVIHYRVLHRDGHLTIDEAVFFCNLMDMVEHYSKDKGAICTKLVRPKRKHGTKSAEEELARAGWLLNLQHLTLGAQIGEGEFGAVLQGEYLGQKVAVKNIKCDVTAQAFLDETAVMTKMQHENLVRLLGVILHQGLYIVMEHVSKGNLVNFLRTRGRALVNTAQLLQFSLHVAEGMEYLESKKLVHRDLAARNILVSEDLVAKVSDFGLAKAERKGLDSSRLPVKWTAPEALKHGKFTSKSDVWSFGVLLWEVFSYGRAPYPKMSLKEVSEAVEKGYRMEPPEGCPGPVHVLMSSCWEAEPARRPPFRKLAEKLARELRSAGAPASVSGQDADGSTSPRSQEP

SMILES	assay	setting	remaining binding [%]
COc1cnc(Nc2cccc(S(N)(=O)=O)c2)nc1N1CCN(c2ccccc2)C(=O)C1	binding, competition with immobilised ligand	1 µM	79
c1cnn2ncc(-c3ccnc(N4CCC45COC5)n3)c2c1	binding	1 µM	87
Cc1cc(NC(=O)c2cccc(S(F)(F)(F)(F)F)c2)cc(-n2ccn3nc(-c4cccnc4)cc23)c1	cell-free assay, competition with immobilised ligand	1 µM	100
COc1ccnn2ncc(-c3ccnc(N(C)C)n3)c12	binding	1 µM	100
CNC(=O)[C@@H]1CC[C@@H](n2c(-c3ccc4cnccc4c3)nc3ccc(C(=O)NCc4cccc(C(N)=O)c4)cc32)C1	binding, competition with immobilised ligand	1 µM	100
COc1ncc2cc3ccccc3nc2c1C#N	cell-free assay, competition with immobilised ligand	5 µM	100
O=C(NCCCN1CCOCC1)c1ccc(Nc2ncc(Cl)c(-c3ccc(Cl)s3)n2)cc1	binding, competition with immobilised ligand	1 µM	48
NS(=O)(=O)c1cc(NC(=O)C2(c3ccccc3Cl)CC2)ccc1Oc1cccc(Cl)c1	cell-free assay, competition with immobilised ligand	1 µM	100
O=C(c1ccc(Nc2nccc(-c3cc4ccccc4s3)n2)cc1)N1CCC(N2CCCC2)CC1	binding, competition with immobilised ligand	1 µM	67
CN(c1nccc(-c2cnn3ncccc23)n1)C1CC1	binding	1 µM	100
c1cncc(-c2cccc(Nc3nccc(NC4CCCCC4)n3)c2)c1	binding, competition with immobilised ligand	10 µM	71
CN(CCCC(F)(F)F)c1nccc(-c2cnn3ncccc23)n1	binding	1 µM	72
CCCOc1ccc([C@@H]2[C@@H](C(=O)O)[C@H](c3ccc4c(c3)OCO4)CN2CC(=O)Nc2c(CC)cccc2CC)cc1	cell-free assay, competition with immobilised ligand	1 µM	90
O=C(c1ccc(Nc2ncc(Cl)c(-c3cc4ccccc4s3)n2)cc1)N1CCC(N2CCCC2)CC1	binding, competition with immobilised ligand	1 µM	47
CNCc1ccccc1-c1csc([C@@H](C)Nc2nc(C)nc3cc(OC)c(OC)cc23)c1	cell-free assay, competition with immobilised ligand	1 µM	57
CN(C)c1nccc(-c2cnn3ncccc23)n1	binding	1 µM	100
O=C(Nc1cnc(Oc2ccc(F)cc2)nc1)N1CCc2ncccc2[C@@H]1c1ccc(F)cc1	cell-free assay, competition with immobilised ligand	1 µM	80
N[C@H]1CCN(c2nccc(-c3cnn4ncccc34)n2)C1	binding	1 µM	100
C[C@@H](c1cccc(C#N)c1)n1cc(Cl)cc(C(N)=O)c1=N	cell-free assay, competition with immobilised ligand	1 µM	100
O=C(NCC1CCOCC1)c1n[nH]cc1NC(=O)c1c(F)cccc1F	binding, competition with immobilised ligand	1 µM	79
